From ChEMBL document CHEMBL1208758, “GPR109a agonists. Part 2: pyrazole-acids as agonists of the human orphan G-protein coupled receptor GPR109a” (Bioorg Med Chem Lett, 2010)

What was measured:
[1] = Oral bioavailability in C57BL/6 mouse at 2 mg/kg; assay type: ADME, organism-based; conditions: in vivo
Outline: (§1)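 Pharmacokinetics in C57BL/6 mice: single dose 1 mg/kg iv or 2 mg/kg po.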

[2] = Plasma clearance in C57BL/6 mouse at 2 mg/kg, po and 1 mg/kg, iv; assay type: ADME, organism-based; outline: as §1
[3] = Volume of distribution at steady state in C57BL/6 mouse at 2 mg/kg, po and 1 mg/kg, iv; assay type: ADME, organism-based; conditions: in vivo, read-out: Vdss; outline: as §1
[4] = Half life in C57BL/6 mouse at 2 mg/kg, po and 1 mg/kg, iv; assay type: ADME, organism-based; conditions: in vivo; outline: as §1
Mus musculus = assay: Reduction in plasma free fatty acid level in C57BL/6 mouse at 10 mg/kg, ip after 15 mins; assay type: functional; design: scale not given: the % may be the effect or the level left; conditions: route intraperitoneal
Outline: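 Male C57BL/6 mice, six per group, single 10 mpk ip dose; plasma free fatty acids measured 15 min after dosing and reported as percent reduction. Niacin given at 100 mpk ip as comparator.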

| Structure (SMILES) | bioavailability [1] | clearance [2] | Vd [3] | half-life [4] | Activity (Mus musculus) |
| --- | --- | --- | --- | --- | --- |
| O=C(O)c1n[nH]c2c1CC(c1cc(F)cc(F)c1F)C2 (centres undefined) | 53% | 24 mL/min/kg | 9.3 L/kg |  |  |
| Cn1nccc1C1Cc2[nH]nc(C(=O)O)c2C1 (centres undefined) | 27% | 86 mL/min/kg | 4.2 L/kg | 2.3 h | 41% |
| Fc1cc(F)c(F)c(C2Cc3[nH]nc(-c4nnn[nH]4)c3C2)c1 (centres undefined) |  |  |  |  | 21% |
